Calls of active or inactive are those of the source. The calls are words filed in the database; no cut-off is given here.
Columns and labels:
Assay type in all cases: protein-complex assay
[1] = biological target: T1, MexXY/OprM (Pseudomonas aeruginosa (strain ATCC 15692 / DSM 22644 / CIP 104116 / JCM14847 / LMG 12228 / 1C / PRS 101 / PAO1)) (UniProt Q51487+Q9ZNG9+Q9ZNG8); experiment: Inhibition of MexXY/OPRM in Pseudomonas aeruginosa PA14 assessed as reduction in bacterial resistance to tobramycin by measuring tobramycin MIC at 80 ug/ml incubated for 24 to 48 hrs by broth microdilution method (reference value: 0.125 ug/ml)
Outline: (§1)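 Broth microdilution per CLSI, with P. aeruginosa ATCC 27853 as reference strain, in 2-fold dilution series. Plates were incubated at 37°C and read for visible growth at 24 and 48 h. Berberine stock was in 50% DMSO/50% methanol, with final DMSO kept near 1%. Berberine was tested at 10–320 µg/ml, alone or at a fixed level with serial tobramycin.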

[2] = biological target: T1, MexXY/OprM (Pseudomonas aeruginosa (strain ATCC 15692 / DSM 22644 / CIP 104116 / JCM14847 / LMG 12228 / 1C / PRS 101 / PAO1)); experiment: Inhibition of MexXY/OPRM in Pseudomonas aeruginosa C9 assessed as reduction in bacterial resistance to tobramycin by measuring tobramycin MIC at 80 ug/ml incubated for 24 to 48 hrs by broth microdilution method (reference value: 2 ug/ml); outline: as §1
[3] = biological target: T1, MexXY/OprM (Pseudomonas aeruginosa (strain ATCC 15692 / DSM 22644 / CIP 104116 / JCM14847 / LMG 12228 / 1C / PRS 101 / PAO1)); experiment: Inhibition of MexXY/OPRM in Pseudomonas aeruginosa C25 assessed as reduction in bacterial resistance to tobramycin by measuring tobramycin MIC at 80 ug/ml incubated for 24 to 48 hrs by broth microdilution method (reference value: 16 ug/ml)
[4] = biological target: T1, MexXY/OprM (Pseudomonas aeruginosa (strain ATCC 15692 / DSM 22644 / CIP 104116 / JCM14847 / LMG 12228 / 1C / PRS 101 / PAO1)); experiment: Inhibition of MexXY/OPRM in Pseudomonas aeruginosa C30 assessed as reduction in bacterial resistance to tobramycin by measuring tobramycin MIC at 80 ug/ml incubated for 24 to 48 hrs by broth microdilution method (reference value: 8 ug/ml)
[5] = biological target: T1, MexXY/OprM (Pseudomonas aeruginosa (strain ATCC 15692 / DSM 22644 / CIP 104116 / JCM14847 / LMG 12228 / 1C / PRS 101 / PAO1)); experiment: Inhibition of MexXY/OPRM in Pseudomonas aeruginosa C54 assessed as reduction in bacterial resistance to tobramycin by measuring tobramycin MIC at 80 ug/ml incubated for 24 to 48 hrs by broth microdilution method (reference value: 32 ug/ml)
[6] = biological target: T1, MexXY/OprM (Pseudomonas aeruginosa (strain ATCC 15692 / DSM 22644 / CIP 104116 / JCM14847 / LMG 12228 / 1C / PRS 101 / PAO1)); experiment: Inhibition of MexXY/OPRM in Pseudomonas aeruginosa C60 assessed as reduction in bacterial resistance to tobramycin by measuring tobramycin MIC at 80 ug/ml incubated for 24 to 48 hrs by broth microdilution method (reference value: >128 ug/ml)
[7] = biological target: T1, MexXY/OprM (Pseudomonas aeruginosa (strain ATCC 15692 / DSM 22644 / CIP 104116 / JCM14847 / LMG 12228 / 1C / PRS 101 / PAO1)); experiment: Inhibition of MexXY/OPRM in Pseudomonas aeruginosa C73 assessed as reduction in bacterial resistance to tobramycin by measuring tobramycin MIC at 80 ug/ml incubated for 24 to 48 hrs by broth microdilution method (reference value: 128 ug/ml)
[8] = biological target: T1, MexXY/OprM (Pseudomonas aeruginosa (strain ATCC 15692 / DSM 22644 / CIP 104116 / JCM14847 / LMG 12228 / 1C / PRS 101 / PAO1)); experiment: Inhibition of MexXY/OPRM in Pseudomonas aeruginosa C76 assessed as reduction in bacterial resistance to tobramycin by measuring tobramycin MIC at 80 ug/ml incubated for 24 to 48 hrs by broth microdilution method (reference value: 32 ug/ml)
[9] = biological target: T1, MexXY/OprM (Pseudomonas aeruginosa (strain ATCC 15692 / DSM 22644 / CIP 104116 / JCM14847 / LMG 12228 / 1C / PRS 101 / PAO1)); experiment: Inhibition of MexXY/OPRM in Pseudomonas aeruginosa C83 assessed as reduction in bacterial resistance to tobramycin by measuring tobramycin MIC at 80 ug/ml incubated for 24 to 48 hrs by broth microdilution method (reference value: 128 ug/ml)
[10] = biological target: T1, MexXY/OprM (Pseudomonas aeruginosa (strain ATCC 15692 / DSM 22644 / CIP 104116 / JCM14847 / LMG 12228 / 1C / PRS 101 / PAO1)); experiment: Inhibition of MexXY/OPRM in Pseudomonas aeruginosa C86 assessed as reduction in bacterial resistance to tobramycin by measuring tobramycin MIC at 80 ug/ml incubated for 24 to 48 hrs by broth microdilution method (reference value: 128 ug/ml); outline: as §1
[11] = biological target: T1, MexXY/OprM (Pseudomonas aeruginosa (strain ATCC 15692 / DSM 22644 / CIP 104116 / JCM14847 / LMG 12228 / 1C / PRS 101 / PAO1)); experiment: Inhibition of MexXY/OPRM in Pseudomonas aeruginosa C93 assessed as reduction in bacterial resistance to tobramycin by measuring tobramycin MIC at 80 ug/ml incubated for 24 to 48 hrs by broth microdilution method (reference value: >128 ug/ml); outline: as §1
[12] = biological target: T1, MexXY/OprM (Pseudomonas aeruginosa (strain ATCC 15692 / DSM 22644 / CIP 104116 / JCM14847 / LMG 12228 / 1C / PRS 101 / PAO1)); experiment: Inhibition of MexXY/OPRM in Pseudomonas aeruginosa AR48 assessed as reduction in bacterial resistance to tobramycin by measuring tobramycin MIC at 80 ug/ml incubated for 24 to 48 hrs by broth microdilution method (reference value: 32 ug/ml)
[13] = biological target: T1, MexXY/OprM (Pseudomonas aeruginosa (strain ATCC 15692 / DSM 22644 / CIP 104116 / JCM14847 / LMG 12228 / 1C / PRS 101 / PAO1)); experiment: Inhibition of MexXY/OPRM in Pseudomonas aeruginosa C67 assessed as reduction in bacterial resistance to tobramycin by measuring tobramycin MIC at 80 ug/ml incubated for 24 to 48 hrs by broth microdilution method (reference value: 16 ug/ml)
[14] = biological target: T1, MexXY/OprM (Pseudomonas aeruginosa (strain ATCC 15692 / DSM 22644 / CIP 104116 / JCM14847 / LMG 12228 / 1C / PRS 101 / PAO1)); experiment: Inhibition of MexXY/OPRM in Pseudomonas aeruginosa C95 assessed as reduction in bacterial resistance to tobramycin by measuring increase in tobramycin-mediated bactericidal activity at 80 ug/ml in presence of 1XMIC to 2XMIC tobramycin measured after 2 hrs by Time-kill curve analysis
[15] = biological target: T1, MexXY/OprM (Pseudomonas aeruginosa (strain ATCC 15692 / DSM 22644 / CIP 104116 / JCM14847 / LMG 12228 / 1C / PRS 101 / PAO1)); experiment: Inhibition of MexXY/OPRM in Pseudomonas aeruginosa PA14 assessed as bacterial growth up to 320 ug/ml incubated for 24 to 48 hrs by broth microdilution method; outline: as §1
[16] = biological target: T1, MexXY/OprM (Pseudomonas aeruginosa (strain ATCC 15692 / DSM 22644 / CIP 104116 / JCM14847 / LMG 12228 / 1C / PRS 101 / PAO1)); experiment: Inhibition of MexXY/OPRM in Pseudomonas aeruginosa K767 assessed as bacterial growth up to 320 ug/ml incubated for 24 to 48 hrs by broth microdilution method; outline: as §1
[17] = biological target: T1, MexXY/OprM (Pseudomonas aeruginosa (strain ATCC 15692 / DSM 22644 / CIP 104116 / JCM14847 / LMG 12228 / 1C / PRS 101 / PAO1)); experiment: Inhibition of MexXY/OPRM in Pseudomonas aeruginosa C25 assessed as bacterial growth up to 320 ug/ml incubated for 24 to 48 hrs by broth microdilution method
Outline: (§2)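 Broth microdilution following CLSI guidelines, with P. aeruginosa ATCC 27853 as reference strain. Berberine was tested at 2-fold concentrations from 10 to 320 µg/ml, dissolved in 50% DMSO/50% methanol, with the top concentration set to keep final DMSO close to 1%. Plates were incubated at 37°C and read for visible growth at 24 and 48 h.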

[18] = biological target: T1, MexXY/OprM (Pseudomonas aeruginosa (strain ATCC 15692 / DSM 22644 / CIP 104116 / JCM14847 / LMG 12228 / 1C / PRS 101 / PAO1)); experiment: Inhibition of MexXY/OPRM in Pseudomonas aeruginosa C30 assessed as bacterial growth up to 320 ug/ml incubated for 24 to 48 hrs by broth microdilution method; outline: as §2
[19] = biological target: T1, MexXY/OprM (Pseudomonas aeruginosa (strain ATCC 15692 / DSM 22644 / CIP 104116 / JCM14847 / LMG 12228 / 1C / PRS 101 / PAO1)); experiment: Inhibition of MexXY/OPRM in Pseudomonas aeruginosa C52 assessed as bacterial growth up to 320 ug/ml incubated for 24 to 48 hrs by broth microdilution method; outline: as §2
[20] = biological target: T1, MexXY/OprM (Pseudomonas aeruginosa (strain ATCC 15692 / DSM 22644 / CIP 104116 / JCM14847 / LMG 12228 / 1C / PRS 101 / PAO1)); experiment: Inhibition of MexXY/OPRM in Pseudomonas aeruginosa C73 assessed as bacterial growth up to 320 ug/ml incubated for 24 to 48 hrs by broth microdilution method; outline: as §2
[21] = biological target: T1, MexXY/OprM (Pseudomonas aeruginosa (strain ATCC 15692 / DSM 22644 / CIP 104116 / JCM14847 / LMG 12228 / 1C / PRS 101 / PAO1)); experiment: Inhibition of MexXY/OPRM in Pseudomonas aeruginosa AR51 assessed as bacterial growth up to 320 ug/ml incubated for 24 to 48 hrs by broth microdilution method; outline: as §2
[22] = biological target: T1, MexXY/OprM (Pseudomonas aeruginosa (strain ATCC 15692 / DSM 22644 / CIP 104116 / JCM14847 / LMG 12228 / 1C / PRS 101 / PAO1)); experiment: Inhibition of MexXY/OPRM in Pseudomonas aeruginosa C6 assessed as reduction in bacterial resistance to tobramycin by measuring fold reduction in tobramycin MIC at 80 ug/ml incubated for 24 to 48 hrs by broth microdilution method
[23] = biological target: T1, MexXY/OprM (Pseudomonas aeruginosa (strain ATCC 15692 / DSM 22644 / CIP 104116 / JCM14847 / LMG 12228 / 1C / PRS 101 / PAO1)); experiment: Inhibition of MexXY/OPRM in Pseudomonas aeruginosa C25 assessed as reduction in bacterial resistance to tobramycin by measuring fold reduction in tobramycin MIC at 80 ug/ml incubated for 24 to 48 hrs by broth microdilution method
[24] = biological target: T1, MexXY/OprM (Pseudomonas aeruginosa (strain ATCC 15692 / DSM 22644 / CIP 104116 / JCM14847 / LMG 12228 / 1C / PRS 101 / PAO1)); experiment: Inhibition of MexXY/OPRM in Pseudomonas aeruginosa C70 assessed as reduction in bacterial resistance to tobramycin by measuring fold reduction in tobramycin MIC at 80 ug/ml incubated for 24 to 48 hrs by broth microdilution method

## COc1ccc2cc3[n+](cc2c1OC)CCc1cc2c(cc1-3)OCO2 [BERBERINE]
[1]
  MIC: 0.125 µg/mL
[2]
  MIC: 1 µg/mL
[3]
  MIC: 1 µg/mL
[4]
  MIC: 8 µg/mL
[5]
  MIC: 16 µg/mL
[6]
  MIC: 64 µg/mL
[7]
  MIC: 64 µg/mL
[8]
  MIC: 16 µg/mL
[9]
  MIC: 32 µg/mL
[10]
  MIC: 16 µg/mL
[11]
  MIC: 64 µg/mL
[12]
  MIC: 8 µg/mL
[13]
  MIC: 16 µg/mL
[14]
  inhibition: Active
[15]
  inhibition: inactive
[16]
  inhibition: inactive
[17]
  inhibition: inactive
[18]
  inhibition: inactive
[19]
  inhibition: inactive
[20]
  inhibition: inactive
[21]
  inhibition: inactive
[22]
  fold change (FC): > 2
[23]
  fold change (FC): 16
[24]
  fold change (FC): > 2
